# Columns and labels:
# [1] = Anti-inflammatory activity using bovine serum albumin and egg albumin proteins incubated at 37 degC for 20 mins and then heated to 95 degC for 20 mins by UV-visible Spectrophotometry based protein denaturation method; type: functional
# Procedure, shortened: (§1)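 Albumin (bovine serum or egg) at 1% in 50 mM sodium phosphate buffer pH 6.4. Mixture is 0.1 ml test sample (1 mg/ml) plus 0.2 ml albumin, made to 5 ml with buffer. Held 37 °C for 20 min, then 95 °C for 20 min. Cooled to room temperature, turbidity read at 660 nm. % inhibition = (Abs control − Abs sample)/Abs control × 100. Triplicate, averaged.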
# [2] = Anti-inflammatory activity at 50 ug/ml using bovine serum albumin and egg albumin proteins incubated at 37 degC for 20 mins and then heated to 95 degC for 20 mins by UV-visible Spectrophotometry based protein denaturation method; type: functional; procedure, shortened: as §1
# [3] = Anti-inflammatory activity at 100 ug/ml using bovine serum albumin and egg albumin proteins incubated at 37 degC for 20 mins and then heated to 95 degC for 20 mins by UV-visible Spectrophotometry based protein denaturation method; type: functional; procedure, shortened: as §1
# Micrococcus luteus [4] = assay: Antimicrobial activity against Micrococcus luteus at 1 mg/ml incubated for 20 to 30 mins followed by incubation for 24 hrs at 37 degC by agar plate method; type: functional; settings: read-out: DIZ
# Procedure, shortened: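 Agar well diffusion on nutrient agar. Plates swabbed with 60 µL inoculum; 8 mm wells loaded with 100 µL of compound at 1.0 mg/mL. Held 20–30 min at 4 °C for diffusion, then 24 h at 37 °C. Inhibition zone diameter read in mm. Triplicate.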
# Salmonella typhi [5] = assay: Antimicrobial activity against Salmonella typhi at 1 mg/ml incubated for 20 to 30 mins followed by incubation for 24 hrs at 37 degC by agar plate method; type: functional, Salmonella enterica subsp. enterica serovar Typhi; settings: Salmonella enterica; read-out: DIZ
# Procedure, shortened: (§2)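 Agar well diffusion on nutrient agar. Plates swabbed with 60 µL inoculum, 8 mm wells loaded with 100 µL sample at 1.0 mg/mL, streptomycin standard and control in separate wells. Plates held 20–30 min at 4 °C for diffusion, then 24 h at 37 °C. Zone diameter read in mm; triplicate.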
# U-937 [6] = assay: Anti-inflammatory activity in human U937 cells assessed as inhibition of LPS-induced TNFalpha production at 10 uM pre-incubated for 1 hr before LPS stimulation for 24 hrs by ELISA method; type: functional
# Procedure, shortened: (§3)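 Human U937 cells grown in RPMI1640 with 10% FBS at 37 °C, 5% CO2. Differentiated with PMA 30 ng/ml for 24 h. Test compounds added for 1 h, then LPS 1 µg/ml for 24 h. TNF-α and IL-6 in supernatant measured by ELISA. Three independent experiments.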
# Salmonella paratyphi [7] = assay: Antimicrobial activity against Salmonella paratyphi at 1 mg/ml incubated for 20 to 30 mins followed by incubation for 24 hrs at 37 degC by agar plate method; type: functional, Salmonella enterica subsp. enterica serovar Paratyphi A; settings: Salmonella enterica; read-out: DIZ; procedure, shortened: as §2
# U-937 [8] = assay: Anti-inflammatory activity in human U937 cells assessed as inhibition of LPS-induced IL6 production at 10 uM pre-incubated for 1 hr before LPS stimulation for 24 hrs by ELISA method; type: functional; procedure, shortened: as §3
# U-937 [9] = assay: Anti-inflammatory activity in human U937 cells assessed as inhibition of LPS-induced IL6 production pre-incubated for 1 hr before LPS stimulation for 24 hrs by ELISA method; type: functional, cell-based; procedure, shortened: as §3
# Micrococcus luteus [10] = assay: Antimicrobial activity against Micrococcus luteus incubated for 12 to 16 hrs followed by plating in nutrient agar by tube dilution method; type: functional
# Procedure, shortened: (§4)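 Tube dilution, serial from 500 to 1.9 µg/mL, plus drug-free control tube. Each tube inoculated with 1 mL culture at OD 0.2, incubated 37 °C for 12–16 h. MIC is the lowest concentration with no growth by turbidity. MBC is found by plating each tube on nutrient agar: the lowest concentration at which all cells are killed.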
# Salmonella typhi [11] = assay: Antimicrobial activity against Salmonella typhi incubated for 12 to 16 hrs by tube dilution method; type: functional, Salmonella enterica subsp. enterica serovar Typhi; settings: Salmonella enterica
# Procedure, shortened: (§5)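 Broth tube dilution, two-fold serial dilutions from 500 to 1.9 µg/mL plus a drug-free control tube. Each tube inoculated with 1 mL culture at OD 0.2 (~McFarland standard), 37 °C for 12-16 h. Turbidity compared with the control tube. MIC is the lowest concentration giving complete growth inhibition.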
# U-937 [12] = assay: Anti-inflammatory activity in human U937 cells assessed as inhibition of LPS-induced TNFalpha production pre-incubated for 1 hr before LPS stimulation for 24 hrs by ELISA method; type: functional, cell-based; procedure, shortened: as §3
# Salmonella paratyphi [13] = assay: Antimicrobial activity against Salmonella paratyphi incubated for 12 to 16 hrs followed by plating in nutrient agar by tube dilution method; type: functional, Salmonella enterica subsp. enterica serovar Paratyphi A; settings: Salmonella enterica
# Procedure, shortened: (§6)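 After 12-16 h at 37 °C in tube dilution (500 to 1.9 µg/mL; 1 mL inoculum at OD 0.2), the culture from each tube was plated on nutrient agar. MBC is the concentration at which cells are completely killed.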
# Micrococcus luteus [14] = assay: Antimicrobial activity against Micrococcus luteus incubated for 12 to 16 hrs by tube dilution method; type: functional; procedure, shortened: as §4
# Salmonella paratyphi [15] = assay: Antimicrobial activity against Salmonella paratyphi incubated for 12 to 16 hrs by tube dilution method; type: functional, Salmonella enterica subsp. enterica serovar Paratyphi A; settings: Salmonella enterica; procedure, shortened: as §5
# Salmonella typhi [16] = assay: Antimicrobial activity against Salmonella typhi incubated for 12 to 16 hrs followed by plating in nutrient agar by tube dilution method; type: functional, Salmonella enterica subsp. enterica serovar Typhi; settings: Salmonella enterica; procedure, shortened: as §6
SMILES,IC50 [1],inhibition [2],inhibition [3],zone of inhibition at 1000 µg/mL (Micrococcus luteus [4]),zone of inhibition at 1000 µg/mL (Salmonella typhi [5]),inhibition at 10 µM (U-937 [6]),zone of inhibition at 1000 µg/mL (Salmonella paratyphi [7]),inhibition at 10 µM (U-937 [8]),IC50 (U-937 [9]),MBC (Micrococcus luteus [10]),MIC (Salmonella typhi [11]),IC50 (U-937 [12]),MBC (Salmonella paratyphi [13]),MIC (Micrococcus luteus [14]),MIC (Salmonella paratyphi [15]),MBC (Salmonella typhi [16])
Cc1ccc(-c2nn(-c3ccccc3)cc2CO)cc1,61.05 µg/mL,60.3%,81.9%,16.5 mm,19 mm,0.74%,14 mm,20.9%,–,–,–,–,–,–,–,–
COc1ccc(-c2nn(-c3ccccc3)cc2Cn2cc(CO)nn2)cc1,58 µg/mL,69%,86.2%,26 mm,16 mm,40.9%,19 mm,46.7%,9.5 µM,125 µg/mL,62.5 µg/mL,17.2 µM,62.5 µg/mL,125 µg/mL,62.5 µg/mL,125 µg/mL
OCc1cn(-c2ccc(Cl)cc2)nc1-c1ccccc1,54.21 µg/mL,76.7%,92.2%,26.5 mm,21.5 mm,2.61%,18 mm,21.6%,–,7.81 µg/mL,62.5 µg/mL,–,62.5 µg/mL,3.9 µg/mL,31.2 µg/mL,125 µg/mL
COc1ccc(-c2nn(-c3ccccc3)cc2CO)cc1,105.45 µg/mL,15.5%,47.4%,–,–,22.9%,11.5 mm,68.5%,8.24 µM,–,–,35.5 µM,–,–,–,–
OCc1cn(Cc2cn(-c3ccccc3)nc2-c2ccccc2)nn1,128.89 µg/mL,10.3%,38.8%,–,–,15.7%,12.5 mm,53%,8.12 µM,–,–,35.7 µM,–,–,–,–
Cc1ccc(-n2cc(Cn3cc(CO)nn3)c(-c3ccccc3)n2)cc1,59.79 µg/mL,66.4%,83.6%,–,19 mm,31.2%,11.5 mm,50.4%,8.7 µM,–,–,21.4 µM,–,–,–,–
OCc1cn(-c2ccccc2)nc1-c1ccc(Cl)cc1,59.79 µg/mL,67.2%,83.6%,–,–,3.32%,12 mm,24.1%,–,–,–,–,–,–,–,–
OCc1cn(Cc2cn(-c3ccccc3)nc2-c2ccc(Cl)cc2)nn1,68.24 µg/mL,49.1%,73.3%,–,–,19.2%,15 mm,76.9%,6.23 µM,–,–,30.9 µM,–,–,–,–
OCc1cn(Cc2cn(-c3ccccc3)nc2-c2ccc(Cl)cc2Cl)nn1,65.17 µg/mL,50.9%,76.7%,–,14 mm,9.9%,17 mm,39.6%,–,–,–,–,–,–,–,–
Cc1ccc(-c2nn(-c3ccccc3)cc2Cn2cc(CO)nn2)cc1,128.89 µg/mL,21.6%,38.8%,–,15 mm,14.8%,14 mm,42%,–,–,–,–,–,–,–,–
OCc1cn(-c2ccccc2)nc1-c1ccc(Cl)cc1Cl,62.37 µg/mL,60.3%,80.2%,–,13.5 mm,4.92%,11.5 mm,18.3%,–,–,–,–,–,–,–,–
OCc1cn(-c2ccccc2)nc1-c1ccccc1,56.86 µg/mL,75.9%,87.9%,–,11.5 mm,1.44%,14 mm,19.6%,–,–,–,–,–,–,–,–
OCc1cn(Cc2cn(-c3ccc(Cl)cc3)nc2-c2ccccc2)nn1,63.74 µg/mL,55.2%,78.5%,11.5 mm,19.5 mm,12.7%,16.5 mm,38.8%,–,–,–,–,–,–,–,–
Cc1ccc(-n2cc(CO)c(-c3ccccc3)n2)cc1C,59.79 µg/mL,66.4%,83.6%,–,14.5 mm,8.35%,12 mm,46.4%,–,–,–,–,–,–,–,–
COc1ccc(C2CNC(=O)C2)cc1OC1CCCC1 (centres undefined) [ROLIPRAM],–,–,–,–,–,59.1%,–,53.5%,1.17 µM,–,–,1.12 µM,–,–,–,–
